Columns and labels:
NCI-H322M = assay: Growth inhibition of human NCI-H322M cells assessed as growth percentage at 10 uM incubated for 48 hrs by sulforhodamine B assay relative to control; format: functional; conditions: read-out: Activity
Procedure, shortened: (§1)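 NCI-60 one-dose screen. Cells in RPMI 1640 with 5% FBS and 2 mM L-glutamine, seeded at 5,000–40,000 cells/well according to doubling time, and preincubated overnight at 37 °C, 5% CO2. A time-zero plate was TCA-fixed at drug addition. Compound from DMSO stock, final 10 µM, 48 h; DMSO vehicle controls. Fixation with TCA, 10% final (16% for suspension cells). SRB stain, Tris solubilization, A515. Result given as % growth versus untreated cells.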

NCI-H522 = assay: Growth inhibition of human NCI-H522 cells assessed as growth percentage at 10 uM incubated for 48 hrs by sulforhodamine B assay relative to control; format: functional; conditions: NCI-H522, 48 h, read-out: Activity; procedure, shortened: as §1
HCT-116 = assay: Growth inhibition of human HCT116 cells assessed as growth percentage at 10 uM incubated for 48 hrs by sulforhodamine B assay relative to control; format: functional; conditions: HCT-116, 48 h, read-out: Activity
Procedure, shortened: (§2)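 NCI-60 one-dose screen: cells in RPMI 1640 with 5% FBS and 2 mM L-glutamine, plated at 5,000–40,000 cells/well and preincubated 24 h at 37 °C, 5% CO2. Compound is added from a DMSO stock to a final 10 µM and incubated 48 h. Cells are TCA-fixed and stained with sulforhodamine B, read at 515 nm. Output is % growth versus untreated control, with a time-zero plate.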

HT-29 = assay: Growth inhibition of human HT-29 cells assessed as growth percentage at 10 uM incubated for 48 hrs by sulforhodamine B assay relative to control; format: functional; conditions: HT-29, 48 h, read-out: Activity; procedure, shortened: as §1
SF-295 = assay: Growth inhibition of human SF295 cells assessed as growth percentage at 10 uM incubated for 48 hrs by sulforhodamine B assay relative to control; format: functional; conditions: SF-295, 48 h, read-out: Activity
Procedure, shortened: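 NCI-60 single-dose screen. Cells were grown in RPMI 1640 with 5% FBS and 2 mM L-glutamine and plated at 5,000–40,000 cells/well. After an overnight preincubation at 37 °C in 5% CO2, compound was added at a final 10 µM from a DMSO stock, with DMSO/PBS controls. After 48 h, cells were TCA-fixed and stained with 0.4% SRB, and absorbance was read at 515 nm. Growth is given as a percentage of untreated control.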

OVCAR-3 = assay: Growth inhibition of human OVCAR3 cells assessed as growth percentage at 10 uM incubated for 48 hrs by sulforhodamine B assay relative to control; format: functional; conditions: OVCAR-3, 48 h, read-out: Activity; procedure, shortened: as §1
OVCAR-4 = assay: Growth inhibition of human OVCAR4 cells assessed as growth percentage at 10 uM incubated for 48 hrs by sulforhodamine B assay relative to control; format: functional; conditions: OVCAR-4, 48 h, read-out: Activity; procedure, shortened: as §1
786-0 = assay: Growth inhibition of human 786-0 cells assessed as growth percentage at 10 uM incubated for 48 hrs by sulforhodamine B assay relative to control; format: functional; conditions: 786-0, 48 h, read-out: Activity; procedure, shortened: as §2
MDA-MB-468 = assay: Growth inhibition of human MDA-MB-468 cells assessed as growth percentage at 10 uM incubated for 48 hrs by sulforhodamine B assay relative to control; format: functional; conditions: MDA-MB-468, 48 h, read-out: Activity; procedure, shortened: as §1
[1] = Growth inhibition of human HEK293 cells assessed as cell viability at 0.39 ug incubated for 48 hrs by MTT assay relative to control; format: cell-based; conditions: read-out: Activity
[2] = Growth inhibition of human HEK293 cells assessed as cell viability at 1.56 ug incubated for 48 hrs by MTT assay relative to control; format: cell-based; conditions: read-out: Activity
[3] = Growth inhibition of human HEK293 cells assessed as cell viability at 6.25 ug incubated for 48 hrs by MTT assay relative to control; format: cell-based; conditions: read-out: Activity
[4] = Growth inhibition of human HEK293 cells assessed as cell viability at 25 ug incubated for 48 hrs by MTT assay relative to control; format: cell-based; conditions: read-out: Activity
[5] = Growth inhibition of human HEK293 cells assessed as cell viability at 100 ug incubated for 48 hrs by MTT assay relative to control; format: cell-based; conditions: read-out: Activity
HEK293 = assay: Growth inhibition of human HEK293 cells assessed as cell viability incubated for 48 hrs by MTT assay; format: cell-based; parameters: unit not given here
Procedure, shortened: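 HEK 293 normal-cell growth inhibition; measured in triplicate, IC50 reported as mean ± SD.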

[6] = Inhibition of kinesin (unknown origin) assessed as reduction in ATPase activity using microtubule as substrate measured for 5 to mins; parameters: species or system Homo sapiens

Row | Structure (SMILES) | growth at 10 µM (NCI-H322M) | growth at 10 µM (NCI-H522) | growth at 10 µM (HCT-116) | growth at 10 µM (HT-29) | growth at 10 µM (SF-295) | growth at 10 µM (OVCAR-3) | growth at 10 µM (OVCAR-4) | growth at 10 µM (786-0) | growth at 10 µM (MDA-MB-468) | viability at 48 h, 0.39 ug [1] | viability at 48 h, 1.56 ug [2] | viability at 48 h, 6.25 ug [3] | viability at 48 h, 25 ug [4] | viability at 48 h, 100 ug [5] | IC50 (HEK293) | IC50 [6]
1 | CC1=C(C(=O)OC(C)C)C(c2ccc3c(c2)OCO3)NC(=O)N1 (racemic) | 113% | 91.1% | 96.4% | 103% | 104% | 114% | 103% | 102% | 104% | – | – | – | – | – | – | –
2 | CC(=O)C1=C(C)NC(=O)NC1c1ccc2c(c1)OCO2 (racemic) | 104% | 91.1% | 108% | 104% | 106% | 115% | 108% | 105% | 105% | – | – | – | – | – | – | –
3 | CC1=C(C(=O)c2ccccc2)C(c2ccc3c(c2)OCO3)NC(=S)N1 (racemic) | 67.7% | 38.3% | 20.1% | 18.5% | 51.2% | 12.9% | 82.3% | 58.9% | 54.3% | 86.8% | 79.5% | 69.9% | 57.9% | 46% | 62.02 | 10.7 µM
4 | CC1=C(C(=O)OC(C)C)C(c2ccc3c(c2)OCO3)NC(=S)N1 (racemic) | 108% | 86.4% | 95.6% | 103% | 95.8% | 121% | 98.4% | 104% | 115% | – | – | – | – | – | – | –
5 | CC(=O)C1=C(C)NC(=S)NC1c1ccc2c(c1)OCO2 (racemic) | 112% | 92.3% | 104% | 106% | 104% | 109% | 103% | 103% | 113% | – | – | – | – | – | – | –
6 | O=C1C2=C(NC(=S)NC2c2ccc3c(c2)OCO3)c2ccccc21 (racemic) | 106% | 91.5% | 110% | 108% | 102% | 113% | 102% | 108% | 108% | – | – | – | – | – | – | –
7 | CC(=O)N1C(=S)NC(C)=C(C(=O)OCC(C)C)C1c1ccc2c(c1)OCO2 (racemic) | 102% | 74.9% | 93.5% | 104% | 101% | 96.8% | 79.6% | 95.1% | 94.9% | – | – | – | – | – | – | –
8 | CC1=C(C(=O)OCC(C)C)C(c2ccc3c(c2)OCO3)NC(=O)N1 (racemic) | 115% | 91.1% | 105% | 105% | 99.5% | 117% | 104% | 104% | 100% | – | – | – | – | – | – | –
9 | CC1=C(C(=O)c2ccccc2)C(c2ccc3c(c2)OCO3)NC(=O)N1 (racemic) | 99.5% | 90.3% | 98.9% | 105% | 101% | 106% | 99.9% | 99.5% | 109% | – | – | – | – | – | – | –
